Source: ChEMBL document CHEMBL1129400 (J Med Chem, 1996)

Columns and labels:
[1] = target: T1, Alpha-1A adrenergic receptor (Homo sapiens, UniProt P35348); test: Compound was tested for binding affinity against human hippocampus Alpha-1A adrenergic receptor using radioligand ([3H]prazosin) binding assay
T1 sequence (P35348 whole entry): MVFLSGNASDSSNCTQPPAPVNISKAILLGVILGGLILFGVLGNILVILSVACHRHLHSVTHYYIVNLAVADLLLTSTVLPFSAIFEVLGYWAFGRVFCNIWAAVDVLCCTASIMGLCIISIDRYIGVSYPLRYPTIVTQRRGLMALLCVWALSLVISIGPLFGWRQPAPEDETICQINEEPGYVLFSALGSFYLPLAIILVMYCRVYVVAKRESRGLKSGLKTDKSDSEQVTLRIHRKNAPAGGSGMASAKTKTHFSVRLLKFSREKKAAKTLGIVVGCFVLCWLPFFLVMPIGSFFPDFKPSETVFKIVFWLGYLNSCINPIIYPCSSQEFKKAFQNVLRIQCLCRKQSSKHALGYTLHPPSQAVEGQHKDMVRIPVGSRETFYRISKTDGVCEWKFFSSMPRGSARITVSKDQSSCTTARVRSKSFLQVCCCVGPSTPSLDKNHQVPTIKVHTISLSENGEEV
In short: (§1)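 Membranes (30 µg protein) came from CHO cells stably transfected with the human α1-adrenoceptor subtype gene. […] Nonspecific binding was defined with 10 µM phentolamine. Filtration on PEI-treated filters followed. Ki came from the fitted IC50 via Cheng-Prusoff.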

[2] = target: T2, Alpha-1B adrenergic receptor (Homo sapiens, UniProt P35368); test: Compound was tested for binding affinity against […] Alpha-1B adrenergic receptor using radioligand ([3H]-prazosin) binding assay; in short: as §1
T2 sequence (P35368 whole entry): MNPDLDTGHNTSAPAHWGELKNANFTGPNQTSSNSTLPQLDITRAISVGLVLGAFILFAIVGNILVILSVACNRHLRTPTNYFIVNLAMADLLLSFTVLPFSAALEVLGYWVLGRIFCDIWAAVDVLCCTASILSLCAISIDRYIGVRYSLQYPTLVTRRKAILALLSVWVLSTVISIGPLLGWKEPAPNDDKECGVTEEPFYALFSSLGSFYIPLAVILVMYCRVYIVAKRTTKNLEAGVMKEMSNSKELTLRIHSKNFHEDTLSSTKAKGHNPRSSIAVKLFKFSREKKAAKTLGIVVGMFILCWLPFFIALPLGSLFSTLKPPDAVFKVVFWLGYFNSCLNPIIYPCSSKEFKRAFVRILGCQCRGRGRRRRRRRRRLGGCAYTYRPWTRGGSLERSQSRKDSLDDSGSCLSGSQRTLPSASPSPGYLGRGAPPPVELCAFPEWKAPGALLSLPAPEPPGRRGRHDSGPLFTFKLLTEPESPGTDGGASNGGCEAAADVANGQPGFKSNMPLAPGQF

D(2) dopamine receptor = D(2) dopamine receptor (Rattus norvegicus, UniProt P61169); test: Compound was tested for binding affinity against native Dopamine receptor D2 from rat striatum using radioligand [3H]-spiperone)
In short: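 Rat striatal membranes were prepared in Tris-HCl pH 7.4 with 10 µM pargyline, 0.1% ascorbic acid, 120 mM NaCl, 5 mM KCl, 2 mM CaCl2 and 1 mM MgCl2. Filtration and scintillation counting followed. Ki was obtained from the curve-fitted IC50 via Cheng-Prusoff; values are mean pKi ± SE.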

[3] = target: T3, Adrenergic receptor alpha-2 (Rattus norvegicus, UniProt P22086+P19328+P22909); test: Binding affinity against native Alpha-2 adrenergic receptor from rat cerebral cortex using radioligand ([3H]rauwolscine) binding assay; assay type: tissue-based
T3 sequence (P22086 whole entry): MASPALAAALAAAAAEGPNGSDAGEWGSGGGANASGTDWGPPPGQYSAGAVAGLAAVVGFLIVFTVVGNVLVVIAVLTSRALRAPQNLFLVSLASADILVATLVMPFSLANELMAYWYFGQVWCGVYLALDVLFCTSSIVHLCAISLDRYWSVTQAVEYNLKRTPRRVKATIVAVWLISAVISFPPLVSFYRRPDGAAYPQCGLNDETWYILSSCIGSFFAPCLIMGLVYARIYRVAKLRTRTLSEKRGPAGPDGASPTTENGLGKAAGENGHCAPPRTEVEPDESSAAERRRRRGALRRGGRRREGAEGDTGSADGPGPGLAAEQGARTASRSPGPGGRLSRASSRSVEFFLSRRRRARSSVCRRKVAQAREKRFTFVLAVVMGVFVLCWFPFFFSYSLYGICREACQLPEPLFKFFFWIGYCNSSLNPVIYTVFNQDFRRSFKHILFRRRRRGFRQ
T3 sequence (P19328 whole entry): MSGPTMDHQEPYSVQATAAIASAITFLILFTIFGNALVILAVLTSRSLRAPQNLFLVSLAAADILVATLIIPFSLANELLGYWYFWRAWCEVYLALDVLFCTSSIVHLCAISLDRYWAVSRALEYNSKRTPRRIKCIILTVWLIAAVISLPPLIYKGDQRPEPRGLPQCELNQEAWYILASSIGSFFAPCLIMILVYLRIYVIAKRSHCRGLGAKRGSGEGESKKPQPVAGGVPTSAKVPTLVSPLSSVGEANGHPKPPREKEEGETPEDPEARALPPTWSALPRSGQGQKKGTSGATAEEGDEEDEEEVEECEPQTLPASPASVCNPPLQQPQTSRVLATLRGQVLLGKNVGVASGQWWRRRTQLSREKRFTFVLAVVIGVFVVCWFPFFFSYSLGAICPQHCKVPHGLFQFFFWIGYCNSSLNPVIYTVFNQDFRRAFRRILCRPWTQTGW
T3 sequence (P22909 whole entry): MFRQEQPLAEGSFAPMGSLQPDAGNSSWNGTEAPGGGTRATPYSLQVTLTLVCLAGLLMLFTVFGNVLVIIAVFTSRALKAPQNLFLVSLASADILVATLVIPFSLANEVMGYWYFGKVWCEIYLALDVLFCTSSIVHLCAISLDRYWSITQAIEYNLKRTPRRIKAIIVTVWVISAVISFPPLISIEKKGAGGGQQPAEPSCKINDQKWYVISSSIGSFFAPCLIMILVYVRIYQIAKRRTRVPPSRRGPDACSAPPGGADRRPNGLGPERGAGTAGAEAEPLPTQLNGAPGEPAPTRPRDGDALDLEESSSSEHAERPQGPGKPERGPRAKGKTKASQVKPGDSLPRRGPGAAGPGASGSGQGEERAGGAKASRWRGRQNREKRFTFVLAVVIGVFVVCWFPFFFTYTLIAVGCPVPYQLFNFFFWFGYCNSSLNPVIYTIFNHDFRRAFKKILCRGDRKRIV

[4] = target: T4, Alpha-1D adrenergic receptor (Homo sapiens, UniProt P25100); test: Compound was tested for binding affinity against human hippocampus Alpha-1D adrenergic receptor using radioligand ([3H]prazosin) binding assay; in short: as §1
T4 sequence (P25100 whole entry): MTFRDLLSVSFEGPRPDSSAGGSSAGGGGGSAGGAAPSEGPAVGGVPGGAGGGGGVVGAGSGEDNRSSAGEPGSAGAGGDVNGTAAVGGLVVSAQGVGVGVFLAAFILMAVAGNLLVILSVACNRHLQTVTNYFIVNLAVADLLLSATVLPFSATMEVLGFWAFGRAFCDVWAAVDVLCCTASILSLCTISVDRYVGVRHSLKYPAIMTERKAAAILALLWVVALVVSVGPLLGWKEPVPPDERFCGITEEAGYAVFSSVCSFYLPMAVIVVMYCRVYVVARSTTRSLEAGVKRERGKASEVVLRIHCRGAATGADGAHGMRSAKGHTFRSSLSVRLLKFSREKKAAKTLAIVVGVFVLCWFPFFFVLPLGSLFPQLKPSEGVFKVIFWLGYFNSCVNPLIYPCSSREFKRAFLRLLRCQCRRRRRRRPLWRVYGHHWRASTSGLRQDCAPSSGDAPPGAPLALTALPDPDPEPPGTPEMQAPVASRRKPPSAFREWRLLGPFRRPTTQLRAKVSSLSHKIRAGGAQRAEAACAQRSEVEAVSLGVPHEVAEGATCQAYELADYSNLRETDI

[5] = target: T5, 5-hydroxytryptamine receptor 1A (Rattus norvegicus, UniProt P19327); test: Binding affinity against native 5-HT1A-receptors from rat hippocampus using radioligand ([3H]8-hydroxy-2-(di-n-propylamino)-tetraline) binding assay; assay type: tissue-based
T5 sequence (P19327 whole entry): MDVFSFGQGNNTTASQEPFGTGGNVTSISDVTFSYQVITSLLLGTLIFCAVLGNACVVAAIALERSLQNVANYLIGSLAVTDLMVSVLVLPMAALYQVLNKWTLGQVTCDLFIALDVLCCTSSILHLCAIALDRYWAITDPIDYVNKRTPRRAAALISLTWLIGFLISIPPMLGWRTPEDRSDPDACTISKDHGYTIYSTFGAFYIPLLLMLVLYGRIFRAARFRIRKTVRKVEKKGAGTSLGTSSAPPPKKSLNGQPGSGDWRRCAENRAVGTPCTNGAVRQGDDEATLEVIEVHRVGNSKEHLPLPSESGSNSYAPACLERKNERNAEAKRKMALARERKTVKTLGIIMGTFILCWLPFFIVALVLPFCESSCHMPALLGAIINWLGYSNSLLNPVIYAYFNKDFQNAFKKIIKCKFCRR

[6] = target: T6, Alpha-1A adrenergic receptor (Bos taurus, UniProt P18130); test: Compound was tested for binding affinity against cloned Alpha-1A adrenergic receptor from bovine brain using radioligand ([3H]prazosin) binding assay
T6 sequence (P18130 whole entry): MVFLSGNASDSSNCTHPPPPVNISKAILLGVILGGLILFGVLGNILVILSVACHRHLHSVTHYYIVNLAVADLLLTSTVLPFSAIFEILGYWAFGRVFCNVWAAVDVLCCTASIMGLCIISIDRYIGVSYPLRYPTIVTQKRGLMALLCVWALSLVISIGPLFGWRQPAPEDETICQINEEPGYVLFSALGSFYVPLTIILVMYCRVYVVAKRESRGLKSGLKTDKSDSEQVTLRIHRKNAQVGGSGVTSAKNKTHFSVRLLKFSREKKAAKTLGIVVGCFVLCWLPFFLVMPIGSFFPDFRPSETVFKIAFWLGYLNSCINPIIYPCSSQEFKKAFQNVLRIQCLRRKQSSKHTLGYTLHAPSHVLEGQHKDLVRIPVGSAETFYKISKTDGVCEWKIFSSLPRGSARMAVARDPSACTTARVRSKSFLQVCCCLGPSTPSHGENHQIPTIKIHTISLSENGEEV

D(2) dopamine receptor, sequence (P61169 whole entry): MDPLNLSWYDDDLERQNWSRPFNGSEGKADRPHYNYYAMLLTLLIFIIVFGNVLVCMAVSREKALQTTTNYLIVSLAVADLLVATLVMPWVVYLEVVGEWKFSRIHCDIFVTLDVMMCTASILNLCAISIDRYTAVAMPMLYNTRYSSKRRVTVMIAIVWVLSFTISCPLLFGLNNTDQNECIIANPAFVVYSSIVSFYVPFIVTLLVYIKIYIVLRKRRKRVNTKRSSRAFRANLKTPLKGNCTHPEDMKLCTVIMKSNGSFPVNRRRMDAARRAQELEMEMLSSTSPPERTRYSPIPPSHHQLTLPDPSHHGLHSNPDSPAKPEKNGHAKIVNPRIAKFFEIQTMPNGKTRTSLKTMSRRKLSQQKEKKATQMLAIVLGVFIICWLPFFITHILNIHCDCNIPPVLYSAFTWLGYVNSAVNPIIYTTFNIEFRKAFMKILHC

| Compound | Ki [1] [nM] | Ki [2] [nM] | Ki (D(2) dopamine receptor) [nM] | Log Ki [3] | Ki [4] [nM] | Ki [5] [nM] | Ki [6] [nM] |
| --- | --- | --- | --- | --- | --- | --- | --- |
| COc1cc2nc(N3CCN(C(=O)c4ccco4)[C@@H]4CCCC[C@@H]43)nc(N)c2cc1OC | 12.3 | 0.135 | 8320 | -6.13 | 3.24 | 12900 |  |
| COc1cc2nc(N3CCN(C(=O)c4ccco4)CC3)nc(N)c2cc1OC [PRAZOSIN] |  |  | > 10000 |  |  | 2340 |  |
| O=C(CCCN1CCC2(CC1)C(=O)NCN2c1ccccc1)c1ccc(F)cc1 [SPIPERONE] |  |  |  |  |  | 25.1 | 13.5 |

Continued, in another order:

| Ki [1] [nM] | Ki [2] [nM] | Ki (D(2) dopamine receptor) [nM] | Log Ki [3] | Ki [4] [nM] | Ki [5] [nM] | Compound | Ki [6] [nM] |
| --- | --- | --- | --- | --- | --- | --- | --- |
|  |  | > 10000 | -6.17 |  | 6920 | COc1cc2nc(N3CCN(C(=O)c4ccco4)C4CCCCC43)nc(N)c2cc1OC (racemic) |  |
|  |  | > 10000 | -5.86 |  | 6170 | COc1cc2nc(N3CCN(C(=O)c4ccco4)[C@H]4CCCC[C@H]43)nc(N)c2cc1OC [CYCLAZOSIN] |  |
